TNAP inh hiacc = TNAP (human) inhibition, high acceptor; purified TNAP, CDP-star luminescence, 1 M DEA; inhibition, % at 20 µM; actives 0.03% (n = 200,000);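 active means over 50% inhibition of tissue-nonspecific alkaline phosphatase at 20 µM in the single-dose screen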
Target sequence (P05186 whole entry, looked up): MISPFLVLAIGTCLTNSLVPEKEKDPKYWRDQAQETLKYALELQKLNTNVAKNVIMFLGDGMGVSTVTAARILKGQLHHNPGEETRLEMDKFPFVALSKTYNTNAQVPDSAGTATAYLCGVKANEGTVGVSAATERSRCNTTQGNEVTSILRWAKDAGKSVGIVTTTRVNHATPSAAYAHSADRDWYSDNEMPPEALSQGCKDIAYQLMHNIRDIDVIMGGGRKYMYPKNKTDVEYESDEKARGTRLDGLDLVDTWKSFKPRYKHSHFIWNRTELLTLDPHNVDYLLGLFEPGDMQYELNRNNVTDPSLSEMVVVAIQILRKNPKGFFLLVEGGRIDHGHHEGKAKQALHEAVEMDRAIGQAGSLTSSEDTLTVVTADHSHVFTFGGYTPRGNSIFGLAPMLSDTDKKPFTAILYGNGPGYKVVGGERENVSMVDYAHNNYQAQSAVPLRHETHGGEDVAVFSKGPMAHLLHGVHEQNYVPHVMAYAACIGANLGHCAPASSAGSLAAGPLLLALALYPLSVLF
TNAP inh noacc = blocks human TNAP activity with no phosphate acceptor present; AID 1012; purified TNAP, CDP-star luminescence, 30 min; actives 0.26% (n = 200,000); inhibition, % at 20 µM;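 active means tissue-nonspecific alkaline phosphatase inhibition above about 50% at 20 µM in the single-dose screen, limit read from the data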
TNAP act hi DEA = activators of human TNAP at high phosphate acceptor concentration. P05186. purified TNAP, CDP-star luminescence, 1 M DEA, 30 min; active compounds read high; 0 = EDTA background, 1 = DMSO-only activity. activation factor at 20 µM. 200,000 tested, under 10 active;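 active means activation factor at least 2 at 20 µM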
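Measured by: Luminescent substrate turnover signal | Test system: Human TNAP | Input: TNAP 1/800 final | Dosing: 20 µM single point | Schedule: 30 min, room temperature | Controls: EDTA wells as negative control, DMSO wells as positive control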
L major viab = Leishmania major promastigote growth inhibition | Leishmania major promastigotes, resazurin fluorescence viability | inhibition, % at 10 µM | actives 9% (n = 200,000) | AID 1063; in the data active means inhibition above about 50%;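 further: promastigotes grown with compound for 44 hours at 28 °C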
HCT116 PTEN-null = PTEN-deleted cell growth suppression; HCT116 PTEN-null viability, CellTiter-Glo, 60 h; active compounds read low; viability, % at 10 µM; actives 1.2% (n = 140,000); AID 827;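 active means viability at or below a set limit, 4 SD under the median of all tested compounds, cut at about 3.7% in these data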;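 further: PTEN knockout HCT116 line with beta catenin targeted HCT116 as companion control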
HCT116 bCat-KO = beta-catenin-lacking colon tumor cell growth suppression; HCT116 beta-catenin knockout viability, CellTiter-Glo, 60 h; active compounds read low; viability, % at 10 µM; actives 1.5% (n = 140,000); AID 818;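 active means viability at or under a set limit, the compound median less 4 SD, cut at about 6% in these data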
Hits are given with their value. A selection: hits, their analogues and other compounds. The true share with any hit is near 9.6%.

C=CCOc1ccc2c(c1)C(=NO)c1cc(OCC=C)ccc1-2 was read as TNAP inh hiacc inactive, TNAP inh noacc inactive, TNAP act hi DEA inactive, L major viab 96, HCT116 PTEN-null inactive and HCT116 bCat-KO inactive.
For CC(C)CC(c1nnnn1CC1CCCO1)N1CCN(c2nc3ccccc3s2)CC1 (stereo unspecified) the results were TNAP inh hiacc inactive, TNAP inh noacc inactive, TNAP act hi DEA inactive, L major viab 91, HCT116 PTEN-null inactive and HCT116 bCat-KO inactive.
COc1cc(N=c2c([N+](=O)[O-])nn(-c3ccc4c(c3)OCCO4)n2O)cc(OC)c1 was read as TNAP inh hiacc inactive, TNAP inh noacc inactive, TNAP act hi DEA inactive, L major viab inactive, HCT116 PTEN-null 0.3 and HCT116 bCat-KO 0.8.
`CCOC(=O)C1CCCN(CCC(=O)Nc2ccc(C)cc2)C1` (stereo unspecified) gave TNAP inh hiacc inactive, TNAP inh noacc inactive, TNAP act hi DEA inactive, L major viab inactive, HCT116 PTEN-null inactive and HCT116 bCat-KO inactive.
For COc1ccc(/C=N/NC(=O)c2nc(Cl)c(Cl)c(N)c2Cl)cc1COc1ccc(F)cc1F the results were TNAP inh hiacc inactive, TNAP inh noacc inactive, TNAP act hi DEA inactive, L major viab inactive, HCT116 PTEN-null inactive and HCT116 bCat-KO 2.0.
O=C(NCc1ccccc1)C1=C[C@@H](c2csc3ccccc23)C[C@@H](OCCCCO)O1 was read as TNAP inh hiacc inactive, TNAP inh noacc inactive, TNAP act hi DEA inactive and L major viab inactive.
CCOc1cc2c(cc1OCC)C(c1ccccc1)N(c1ccccc1)C(=O)C2 (stereo unspecified) was read as TNAP inh hiacc inactive, TNAP inh noacc inactive, TNAP act hi DEA inactive, L major viab 81, HCT116 PTEN-null inactive and HCT116 bCat-KO inactive.
`CCN(Cc1ccccc1)S(=O)(=O)c1ccc(C(=O)Nc2nnc(C3CC3)o2)cc1` gave TNAP inh hiacc inactive, TNAP inh noacc inactive, TNAP act hi DEA inactive, L major viab 98, HCT116 PTEN-null inactive and HCT116 bCat-KO inactive.
Screening CCN1/C(=C/c2ccc3cc(C)ccc3[n+]2C)Sc2ccc3sccc3c21 returned TNAP inh hiacc inactive, TNAP inh noacc inactive, TNAP act hi DEA inactive and L major viab 101.
Screening Clc1nc(-c2cccnc2)nc2scc(-c3ccccc3)c12 returned TNAP inh hiacc inactive, TNAP inh noacc inactive, TNAP act hi DEA inactive, L major viab inactive, HCT116 PTEN-null inactive and HCT116 bCat-KO inactive.
`CC1CCCN(c2ccc(C(=O)Nc3ccc4c(c3)OCO4)cc2[N+](=O)[O-])C1` (stereo unspecified) gave TNAP inh hiacc inactive, TNAP inh noacc inactive, TNAP act hi DEA inactive, L major viab 97.3, HCT116 PTEN-null inactive and HCT116 bCat-KO inactive.
Screening COc1ccccc1NS(=O)(=O)c1cccc(NC(=O)Nc2ccccc2)c1 returned TNAP inh hiacc inactive, TNAP inh noacc inactive, TNAP act hi DEA inactive, L major viab 99, HCT116 PTEN-null inactive and HCT116 bCat-KO inactive.
`CCNC(=O)c1cc(Cl)ccc1OC` gave TNAP inh hiacc inactive, TNAP inh noacc inactive, TNAP act hi DEA inactive, L major viab 56, HCT116 PTEN-null inactive and HCT116 bCat-KO inactive.
For O=[N+]([O-])c1cc(C(F)(F)F)cc([N+](=O)[O-])c1N1CCN(S(=O)(=O)c2ccccc2)CC1 the results were TNAP inh hiacc inactive, TNAP inh noacc inactive, TNAP act hi DEA inactive, L major viab 51.3, HCT116 PTEN-null inactive and HCT116 bCat-KO inactive.
Screening O=C(CSc1nnc2ccccn12)Nc1ccccc1C(=O)O returned TNAP inh hiacc inactive, TNAP inh noacc inactive, TNAP act hi DEA inactive and L major viab inactive.
Screening O=C(/C=C/c1cc([N+](=O)[O-])ccc1OC(F)F)Nc1cccc2ccccc12 returned TNAP inh hiacc inactive, TNAP inh noacc inactive, TNAP act hi DEA inactive, L major viab inactive, HCT116 PTEN-null inactive and HCT116 bCat-KO inactive.
Screening CC(=O)Nc1cc(-c2ccc(F)cc2)[nH]n1 returned TNAP inh hiacc inactive, TNAP inh noacc 91, TNAP act hi DEA inactive and L major viab inactive.
Screening Oc1ccc2ccccc2c1N=Nc1ccccn1 returned TNAP inh hiacc inactive, TNAP inh noacc inactive, TNAP act hi DEA inactive, L major viab 100, HCT116 PTEN-null 2.6 and HCT116 bCat-KO 2.4.
Screening Cc1ccc(-c2c[n+](CC(=O)c3ccc(Br)cc3)c3n2CCCCC3)cc1 returned TNAP inh hiacc inactive, TNAP inh noacc inactive, TNAP act hi DEA inactive and L major viab 100.
For COc1ccc(S(=O)(=O)N2CCCCC2)cc1 the results were TNAP inh hiacc inactive, TNAP inh noacc inactive, TNAP act hi DEA inactive, L major viab inactive, HCT116 PTEN-null inactive and HCT116 bCat-KO inactive.
CCC1SC2=NC(C)=C(C(=O)OCCOC)C(c3ccc(C(=O)OC)cc3)N2C1=O (stereo unspecified) was read as TNAP inh hiacc inactive, TNAP inh noacc inactive, TNAP act hi DEA inactive, L major viab inactive, HCT116 PTEN-null inactive and HCT116 bCat-KO inactive.
Screening O=[N+]([O-])c1ccccc1-c1ccc(/C=N/n2cnnc2)o1 returned TNAP inh hiacc inactive, TNAP inh noacc inactive, TNAP act hi DEA inactive, L major viab inactive, HCT116 PTEN-null inactive and HCT116 bCat-KO inactive.
Screening COc1ccc(N(CC(=O)NC2CCCCC2)C(=O)CNC(=O)c2ccco2)cc1 returned TNAP inh hiacc inactive, TNAP inh noacc inactive, TNAP act hi DEA inactive and L major viab inactive.
Screening COc1cnc(-c2ccccc2)nc1Oc1ccc(Cl)cc1C returned TNAP inh hiacc inactive, TNAP inh noacc inactive, TNAP act hi DEA inactive and L major viab inactive.
`O=C(NC1CCN(Cc2ccccc2)CC1)c1cc(-c2ccccn2)nc2ccccc12` gave TNAP inh hiacc inactive, TNAP inh noacc inactive, TNAP act hi DEA inactive, L major viab inactive, HCT116 PTEN-null inactive and HCT116 bCat-KO inactive.
COc1cc(C(=O)OCC(=O)N2CCCC2)cc(OC)c1OC was read as TNAP inh hiacc inactive, TNAP inh noacc inactive, TNAP act hi DEA inactive, L major viab inactive, HCT116 PTEN-null inactive and HCT116 bCat-KO inactive.
For O=C(NCCCn1ccnc1)Nc1ccc(Cl)cc1 the results were TNAP inh hiacc inactive, TNAP inh noacc inactive, TNAP act hi DEA inactive, L major viab 53, HCT116 PTEN-null inactive and HCT116 bCat-KO inactive.
For Cc1nn(Cc2ccc(Cl)cc2)c(C)c1NC(=O)C(c1ccccc1)c1ccccc1 the results were TNAP inh hiacc inactive, TNAP inh noacc inactive, TNAP act hi DEA inactive, L major viab 99, HCT116 PTEN-null inactive and HCT116 bCat-KO inactive.
Screening CCOc1ccc(N(CC(=O)Nc2ccccc2C(=O)NC(C)CC)S(C)(=O)=O)cc1 (stereo unspecified) returned TNAP inh hiacc inactive, TNAP inh noacc inactive, TNAP act hi DEA inactive, L major viab inactive, HCT116 PTEN-null inactive and HCT116 bCat-KO inactive.
Screening CC(=O)NC1CCCN(O)C(=O)/C=C(\C)CCOC(=O)C(NC(C)=O)CCCN(O)C(=O)/C=C(\C)CCOC(=O)C(NC(C)=O)CCCN(O)C(=O)/C=C(\C)CCOC1=O (stereo unspecified) returned TNAP inh hiacc inactive, TNAP inh noacc inactive, TNAP act hi DEA inactive and L major viab inactive.
